In ChEMBL document CHEMBL4354848, “Molecular Design and Synthesis of Ivermectin Hybrids Targeting Hepatic and Erythrocytic Stages of Plasmodium Parasites” (J Med Chem, 2020):
Calls of active or inactive are those of the source. The calls are words filed in the database; no cut-off is given here.

Columns and labels:
[1] = test system: Anopheles stephensi; assay: Insecticidal activity against compound treated Balb/c mouse blood fed Anopheles stephensi assessed as effect on mosquito survival at 1 mg/kg, po administered via gavage 24 hrs prior to blood feed for 20 mins under dark condition and measured daily up to 14 days post blood feed; format: functional, organism-based
How it was run: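 Balb/c mice (6-8 weeks) received a single oral dose of 1 mg/kg as a suspension in sunflower oil. Controls got DMSO in sunflower oil. At 24 h, ~30 mosquitoes per mouse fed for ~20 min in the dark. Blood ingestion was confirmed visually, and survival was scored daily up to 14 days.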

[2] = test system: Plasmodium berghei; assay: Antiplasmodial activity against luciferase expressing Plasmodium berghei sporozoites infected in human HuH7 cells assessed as reduction in parasite load at 1 to 10 uM preincubated for 1 hr followed by parasite infection and measured after 46 hrs by bioluminescence assay; format: functional, organism-based
How it was run: (§1)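 Huh7 hepatoma cells seeded at 1x10^4/well, left overnight at 37 °C, 5% CO2. Serial dilutions from 10 mM DMSO stocks in medium with gentamicin and amphotericin B added 1 h before 1x10^4 firefly luciferase-expressing P. berghei sporozoites from An. stephensi salivary glands. Spin 1800 xg for 5 min, then culture. Parasite load read by bioluminescence. DMSO and atovaquone as controls. IC50 from nonlinear regression of normalized curves.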

[3] = test system: Plasmodium berghei; assay: Antiplasmodial activity against luciferase expressing Plasmodium berghei sporozoites infected in human HuH7 cells assessed as reduction in parasite load preincubated for 1 hr followed by parasite infection and measured after 46 hrs by bioluminescence assay; format: functional, organism-based; how it was run: as §1
[4] = test system: Huh-7; assay: Cytotoxicity against human HuH7 cells infected with luciferase expressing Plasmodium berghei sporozoites assessed as reduction in cell viability preincubated for 1 hr followed by parasite infection and measured after 48 hrs by alamar blue assay; format: cell-based; conditions: huh-7, 46 h, in the assay text read “46 hrs” for “48 hrs”
How it was run: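 Huh7 cells were pre-treated for 1 h with serial dilutions from 10 mM DMSO stocks, then infected with luciferase-expressing P. berghei sporozoites and spun at 1800 xg for 5 min. Cultures were kept at 37 °C, 5% CO2. Viability was read by Alamar Blue added at 46 h post infection, following the manufacturer's instructions.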

[5] = test system: Plasmodium berghei; assay: Potency index, ratio of ivermectin IC50 to test compound IC50 for antiplasmodial activity against luciferase expressing Plasmodium berghei sporozoites infected in human HuH7 cells; format: functional
[6] = test system: Plasmodium falciparum; assay: Antiplasmodial activity against chloroquine-sensitive ring-stage synchronized cultures of Plasmodium falciparum NF54 incubated for 48 hrs by SYBR green I dye based flow cytometry; format: functional, organism-based
How it was run: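 Ring-stage synchronized PfNF54 cultures (2.5% hematocrit, ~1% parasitemia) exposed to compounds or DMSO vehicle for 48 h at 37 °C under 5% CO2/5% O2. Stocks in DMSO diluted in RPMI 1640-based medium with Albumax, HEPES, hypoxanthine. ~800 000 cells stained with SYBR green I for 20 min in the dark; ~100,000 events counted by flow cytometry. Triplicates, at least three experiments.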

[7] = test system: Plasmodium falciparum; assay: Potency index, ratio of ivermectin IC50 to test compound IC50 for antiplasmodial activity against chloroquine-sensitive ring-stage synchronized cultures of Plasmodium falciparum NF54; format: functional
[8] = Plasmodium falciparum, NF54, 48 h, read-out: IC50

Row | IC50 ([3]; Plasmodium berghei, Huh-7) [nM] | IC50 [6, 8] [nM] | IC50 [6] | IC50 [3] [nM] | IC50 ([6]; read-out: IC50) [nM] | Molecule | Activity [1] | Activity [2] | Activity [4] | Ratio IC50 [5] | Ratio IC50 [7]
1 | – | – | – | – | – | IVERMECTIN [listing 1 of 2 here] | Active | – | – | – | –
2 | 503 | 50.2 | – | – | – | CCOC(=O)c1c(C)nc(OCc2cn(CC(=O)O[C@@H]3/C(C)=C/C[C@@H]4C[C@@H](C[C@]5(CC[C@H](C)[C@@H]([C@@H](C)CC)O5)O4)OC(=O)[C@@H]4C=C(C)[C@@H](O)[C@H]5OC/C(=C\C=C\[C@@H]3C)[C@]54O)nn2)nc1-c1cc(OC)c(OC)cc1[N+](=O)[O-] | inactive | Active | Non-Toxic | 3 | 5
3 | 4560 | – | Not Active | – | – | CC[C@H](C)[C@H]1O[C@]2(CC[C@@H]1C)C[C@@H]1C[C@@H](C/C=C(\C)[C@@H](O)[C@@H](C)/C=C/C=C3\CO[C@@H]4[C@H](O)C(C)=C[C@@H](C(=O)O1)[C@]34O)O2 [IVM AGLYCONE] | inactive | Active | Non-Toxic | – | –
4 | 0.7 | – | – | – | – | O=C1C(O)=C([C@H]2CC[C@H](c3ccc(Cl)cc3)CC2)C(=O)c2ccccc21 [ATOVAQUONE] | – | – | – | – | –
5 | – | – | – | – | – | CC[C@H](C)[C@H]1O[C@]2(CC[C@@H]1C)C[C@@H]1C[C@@H](C/C=C(\C)[C@@H](OC(=O)Cn3cc(COc4nc(C)c(C(=O)OC(C)C)c(-c5cccc([N+](=O)[O-])c5)n4)nn3)[C@@H](C)/C=C/C=C3\CO[C@@H]4[C@H](O[Si](C)(C)C(C)(C)C)C(C)=C[C@@H](C(=O)O1)[C@]34O)O2 | – | inactive | Non-Toxic | – | –
6 | – | – | – | 1640 | 520 | IVERMECTIN [listing 2 of 2 here] | – | – | – | – | –
7 | 990 | 110 | – | – | – | CCOC(=O)c1c(C)nc(OCc2cn(CC(=O)O[C@@H]3/C(C)=C/C[C@@H]4C[C@@H](C[C@]5(CC[C@H](C)[C@@H]([C@@H](C)CC)O5)O4)OC(=O)[C@@H]4C=C(C)[C@@H](O)[C@H]5OC/C(=C\C=C\[C@@H]3C)[C@]54O)nn2)nc1-c1ccccc1 | – | Active | Non-Toxic | – | 11
8 | 911 | 161 | – | – | – | CC[C@H](C)[C@H]1O[C@]2(CC[C@@H]1C)C[C@@H]1C[C@@H](C/C=C(\C)[C@@H](OC(=O)Cn3cc(COc4nc(C)c(C(=O)OC(C)C)c(-c5cccc([N+](=O)[O-])c5)n4)nn3)[C@@H](C)/C=C/C=C3\CO[C@@H]4[C@H](O)C(C)=C[C@@H](C(=O)O1)[C@]34O)O2 | – | Active | Non-Toxic | – | 3
